Measurements taken from ChEMBL document CHEMBL1144733, “Design and synthesis of nitrate esters of aromatic heterocyclic compounds as pharmacological preconditioning agents” (2008).
Activity calls are given as the source filed them. No cut-off for these calls is given here.

Assays:
Oryctolagus cuniculus [1] = assay: Cardioprotective effect in New Zealand white rabbit assessed as reduction of infract size at 1.3 mg/kg, iv administered before 30 mins of ischemia and 3 hrs of reperfusion in presence of mitoKATP blocker 5-hydroxydecanoic acid relative to control; assay type: functional; design: scale not given: the % may be the effect or the level left
Outline: (§1)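 Anesthetized (pentobarbital 30 mg/kg iv), ventilated male rabbits; regional myocardial ischemia 30 min, reperfusion 3 h. Total 1.3 mg/kg split into two iv boluses in 0.2 ml DMSO + 0.8 ml saline, 40 min and 1 min before ischemia; controls got vehicle. Microspheres delineated risk zone; 3 mm slices stained with 1% TTC, 20 min, 37 C; infarct/risk volume ratio (%). n = 5-10 per group.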

Oryctolagus cuniculus [2] = assay: Cardioprotective effect in New Zealand white rabbit assessed as reduction of infract size at 1.3 mg/kg, iv administered before 30 of mins ischemia and 3 hrs of reperfusion in presence of adenosine receptor blocker 8-(p-sulfonyl) theophylline relative to control; assay type: functional; design: scale not given: the % may be the effect or the level left; outline: as §1
Oryctolagus cuniculus [3] = assay: Cardioprotective effect in New Zealand white rabbit assessed as reduction of infract size at 1.3 mg/kg, iv administered before 30 mins of ischemia and 3 hrs of reperfusion relative to control; assay type: functional; design: scale not given: the % may be the effect or the level left; outline: as §1
Oryctolagus cuniculus [4] = assay: Decrease in MDA level in New Zealand white rabbit at 1.3 mg/kg, iv after 20 mins of reperfusion relative to control; assay type: functional, organism-based; design: dose 1.3 mg/kg
Outline: (§2)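 Rabbit plasma sampled at baseline, 20 min ischemia, and 1 and 20 min reperfusion after 1.3 mg/kg iv (two boluses). MDA by N-methyl-2-phenyl-indole colorimetric kit: 0.2 ml plasma plus reagent and HCl, 45 C for 60 min, centrifuged, A586; MDA standard curve (2-20 lmol/ml); triplicate; mean ± SEM.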

Oryctolagus cuniculus [5] = assay: Increase in circulating cGMP level in New Zealand white rabbit at 1.3 mg/kg, iv after 20 mins of ischemia by enzyme immunoassay relative to control; assay type: functional, organism-based; design: dose 1.3 mg/kg
Outline: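 Plasma from rabbits dosed 1.3 mg/kg iv (40 and 1 min pre-ischemia) drawn at 20 min of sustained ischemia. cGMP by competitive enzyme immunoassay: alkaline phosphatase-cGMP conjugate plus polyclonal antibody, 2 h at 25 C shaking, p-nitrophenyl phosphate 1 h, read 450 nm corrected at 550 nm; concentration from standard curve.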

Oryctolagus cuniculus [6] = assay: Increase in MDA level in New Zealand white rabbit at 1.3 mg/kg, iv after 20 mins of ischemia relative to control; assay type: functional, organism-based; design: dose 1.3 mg/kg; outline: as §2

| SMILES | Activity (Oryctolagus cuniculus [1]) | Activity (Oryctolagus cuniculus [2]) | Activity (Oryctolagus cuniculus [3]) | Activity (Oryctolagus cuniculus [4]) | Activity (Oryctolagus cuniculus [5]) | Activity (Oryctolagus cuniculus [6]) |
| --- | --- | --- | --- | --- | --- | --- |
| O=[N+]([O-])OCCCCCCn1cnc2c(N3CCCCC3)ncnc21 | 21.9% | 28.03% | 19.8% | Active | – | – |
| O=C(NCCO[N+](=O)[O-])c1cc2ccccc2[nH]1 | 40.12% | – | 20.5% | Active | Active | Active |
| O=[N+]([O-])OCCCCCCCCCCCn1cnc2c(N3CCCCC3)ncnc21 | – | – | – | Active | Active | – |
| O=C(NCCO[N+](=O)[O-])c1ccc2ccccc2n1 | – | – | 22.4% | Active | Active | Active |
